Experimental data from different studies.
CNR2: Cannabinoid receptor 2 (CNR2, Homo sapiens, UniProt P34972)
LIMK2: LIM domain kinase 2 (LIMK2, Homo sapiens, UniProt P53671)

Structure (SMILES)	target	effect on	action	technique	concentration	endpoint	value
CCOC(=O)[C@](CC)(CCC[S+]([O-])CCOCCOCCNC(=O)OC(C)(C)C)NC(=O)c1ccc(C2CC2)c(Cc2ccc(F)cc2)n1 (stereo partly shown)	CNR2	cAMP	agonist			Emax	93%
CCN(CC)CCCC[C@H](NC(=O)[C@H](CC(C)C)NC(=O)[C@H](C)NC(=O)[C@H](Cc1ccccc1)NC(=O)c1ccc(C(C)(C)C)cc1)C(=O)N[C@@H](CO)C(=O)OC	Bromodomain-containing protein 9 (BRD9, Homo sapiens, UniProt Q9H8M2)	thermal stability		DSF	25 µM	ΔTm	0.23 °C
O=C(O)C(F)(F)C(F)(F)C(F)(F)C(F)(F)C(F)(F)C(F)(F)C(F)(F)F	Solute carrier family 22 member 12 (SLC22A12, Homo sapiens, UniProt Q96S37)	transporter uptake	substrate			Km	820 µM
C#Cc1n[nH]c2c(-c3cn([C@@H](C)c4ccccn4)c(=O)[nH]c3=O)cc(F)cc12	Serine/threonine-protein kinase haspin (HASPIN, Homo sapiens, UniProt Q8TF76)	enzyme activity	inhibitor		0.1 µM	inhibition	4.5%
Cn1cc(-c2cc(F)cc(N3CCn4c(cc5c4CCCC5)C3=O)c2CO)cc(Nc2ccc(N3CCN(C4COC4)CC3)cn2)c1=O	LIMK2	enzyme activity	inhibitor		0.1 µM	inhibition	-3%
Cc1nn(C)cc1-c1nc2c(N3CCN(Cc4ccc(Cl)cc4)CC3)c(Cl)cnc2[nH]1	Serine/threonine-protein kinase 35 (STK35, Homo sapiens, UniProt Q8TDR2)	binding		competition with immobilised ligand	1 µM	remaining binding	75%
O=C(N1CCCCC1Cc1ccccc1)n1cc(-c2ccc(-c3ccccc3)cc2)nn1 (stereo not shown)	Diacylglycerol lipase-alpha (Mus musculus, UniProt Q6WQJ1)	enzyme activity	inhibitor			kinact	0.00133 s⁻¹
Cn1cc(-c2cccc(N3CCc4c(sc5c4CC(C)(C)C5)C3=O)c2CO)cc(Nc2ccncn2)c1=O	LIMK2	enzyme activity	inhibitor		1 µM	inhibition	6%
Nc1ccc2cccc(O)c2n1	Methionyl-tRNA synthetase, putative (Trypanosoma brucei brucei, UniProt Q38C91)	thermal stability		DSF	800 µM	ΔTm	1.8 °C
Nc1ncc(-c2nc(N3CCOCC3)nc(N3CCOCC3)n2)c(C(F)F)n1	Membrane-associated tyrosine- and threonine-specific cdc2-inhibitory kinase (PKMYT1, Homo sapiens, UniProt Q99640)	binding		competition with immobilised ligand	10 µM	remaining binding	98%
COc1ncccc1-c1cnn2ccc(N3CCN(C(=O)OC(C)C)CC3)nc12	Epithelial discoidin domain-containing receptor 1 (DDR1, Homo sapiens, UniProt Q08345)	binding		competition with immobilised ligand	1 µM	remaining binding	100%
COc1ccc(S(=O)(=O)N(CC(=O)NO)CC(C)C)cc1	72 kDa type IV collagenase (MMP2, Homo sapiens, UniProt P08253)	enzyme activity	inhibitor		1 µM	inhibition	100%
CCOC(=O)C(CC)(CCCSCCOCCOCCOCCNC(=O)OC(C)(C)C)NC(=O)c1ccc(C2CC2)c(Cc2ccc(F)cc2)n1 (stereo not shown)	CNR2	cAMP	agonist			Emax	91%
